According to ChEMBL document CHEMBL3098105, “7,7'-Diazaindirubin--a small molecule inhibitor of casein kinase 2 in vitro and in cells” (Bioorg Med Chem, 2014):

Key:
[1] = biological target: Glycogen synthase kinase-3 beta (Homo sapiens) (UniProt P49841); assay: Inhibition of GSK3-beta (unknown origin) assessed as residual activity at 1 uM relative to control
[2] = biological target: Serine/threonine-protein kinase Chk2 (Homo sapiens) (UniProt O96017); assay: Inhibition of CHK2 (unknown origin) assessed as residual activity at 1 uM relative to control
[3] = biological target: T1, Serine/threonine-protein kinase Chk1 (Homo sapiens) (UniProt O14757); assay: Inhibition of CHK1 (unknown origin) assessed as residual activity at 1 uM relative to control
T1 sequence (whole entry): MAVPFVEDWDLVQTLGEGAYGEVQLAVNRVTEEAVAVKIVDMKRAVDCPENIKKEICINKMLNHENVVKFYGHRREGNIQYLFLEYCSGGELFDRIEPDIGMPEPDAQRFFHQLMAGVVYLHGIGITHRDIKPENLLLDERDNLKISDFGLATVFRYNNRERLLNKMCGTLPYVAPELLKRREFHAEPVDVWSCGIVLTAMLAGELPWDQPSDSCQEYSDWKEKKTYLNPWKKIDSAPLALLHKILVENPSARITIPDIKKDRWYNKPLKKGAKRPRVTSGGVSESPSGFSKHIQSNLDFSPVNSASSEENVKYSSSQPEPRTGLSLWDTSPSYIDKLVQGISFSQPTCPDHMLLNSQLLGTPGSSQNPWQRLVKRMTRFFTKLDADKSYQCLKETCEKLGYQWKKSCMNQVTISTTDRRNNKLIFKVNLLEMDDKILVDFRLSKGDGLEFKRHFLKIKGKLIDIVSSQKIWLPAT

[4] = biological target: Cyclin-dependent kinase 2/cyclin E1 (Homo sapiens) (UniProt P24864+P24941); assay: Inhibition of CDK2/CycE (unknown origin) assessed as residual activity at 1 uM relative to control; type: protein-complex assay
MDA-MB-468 = assay: Antiproliferative activity against human MDA-MB-468 cells after 3 days by sulforhodamine B assay; type: functional; conditions: MDA-MB-468, 72 h
Outline: (§1)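 Tested in the NCI 60 cell line panel. GI50 is the concentration giving 50% inhibition of cell growth, and values are the mean of two series of tests.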

T47D = assay: Antiproliferative activity against human T47D cells after 3 days by sulforhodamine B assay; type: functional; conditions: 72 h
MDA-MB-231 = assay: Antiproliferative activity against human MDA-MB-231 cells after 3 days by sulforhodamine B assay; type: functional; conditions: MDA-MB-231, 72 h; outline: as §1
UACC-62 = assay: Antiproliferative activity against human UACC62 cells after 3 days by sulforhodamine B assay; type: functional; conditions: UACC-62, 72 h
[5] = Antiproliferative activity against human UACC257 cells after 3 days by sulforhodamine B assay; type: functional; conditions: UACC-257, 72 h
SF-295 = assay: Antiproliferative activity against human SF295 cells after 3 days by sulforhodamine B assay; type: functional; conditions: SF-295, 72 h; outline: as §1
NCI-H23 = assay: Antiproliferative activity against human NCI-H23 cells after 3 days by sulforhodamine B assay; type: functional; conditions: NCI-H23, 72 h; outline: as §1
[6] = biological target: Serine/threonine-protein kinase WNK2 (Homo sapiens) (UniProt Q9Y3S1); assay: Inhibition of human WNK2 assessed as residual activity at 1 uM relative to control
[7] = biological target: Serine/threonine-protein kinase ULK3 (Homo sapiens) (UniProt Q6PHR2); assay: Inhibition of human ULK3 assessed as residual activity at 1 uM relative to control
[8] = biological target: Testis-specific serine/threonine-protein kinase 1 (Homo sapiens) (UniProt Q9BXA7); assay: Inhibition of human TSSK1 assessed as residual activity at 1 uM relative to control
[9] = biological target: Ribosomal protein S6 kinase alpha-2 (Homo sapiens) (UniProt Q15349); assay: Inhibition of human Rsk3 assessed as residual activity at 1 uM relative to control
[10] = biological target: Serine/threonine-protein kinase PLK1 (Homo sapiens) (UniProt P53350); assay: Inhibition of human Plk1 assessed as residual activity at 1 uM relative to control
K562 = assay: Antiproliferative activity against human K562 cells after 3 days by sulforhodamine B assay; type: functional; conditions: K562, 72 h; outline: as §1
[11] = biological target: Serine/threonine-protein kinase PAK 4 (Homo sapiens) (UniProt O96013); assay: Inhibition of human PAK4 assessed as residual activity at 1 uM relative to control
[12] = biological target: Serine/threonine-protein kinase NLK (Homo sapiens) (UniProt Q9UBE8); assay: Inhibition of human NLK assessed as residual activity at 1 uM relative to control
[13] = biological target: Ribosomal protein S6 kinase alpha-4 (Homo sapiens) (UniProt O75676); assay: Inhibition of human MSK2 assessed as residual activity at 1 uM relative to control
[14] = biological target: Mitogen-activated protein kinase 1 (Homo sapiens) (UniProt P28482); assay: Inhibition of human MAPK2 assessed as residual activity at 1 uM relative to control
[15] = biological target: Serine/threonine-protein kinase 10 (Homo sapiens) (UniProt O94804); assay: Inhibition of human LOK assessed as residual activity at 1 uM relative to control
[16] = biological target: Insulin receptor-related protein (Homo sapiens) (UniProt P14616); assay: Inhibition of human IRR assessed as residual activity at 1 uM relative to control
[17] = biological target: Glycogen synthase kinase-3 beta (Homo sapiens) (UniProt P49841); assay: Inhibition of human GSK3beta assessed as residual activity at 1 uM relative to control
[18] = biological target: Glycogen synthase kinase-3 alpha (Homo sapiens) (UniProt P49840); assay: Inhibition of human GSK3alpha assessed as residual activity at 1 uM relative to control
[19] = biological target: G protein-coupled receptor kinase 5 (Homo sapiens) (UniProt P34947); assay: Inhibition of human GRK5 assessed as residual activity at 1 uM relative to control
[20] = biological target: Ephrin type-A receptor 8 (Homo sapiens) (UniProt P29322); assay: Inhibition of human EphA8 assessed as residual activity at 1 uM relative to control
[21] = biological target: Ephrin type-A receptor 1 (Homo sapiens) (UniProt P21709); assay: Inhibition of human EphA1 assessed as residual activity at 1 uM relative to control
[22] = biological target: Death-associated protein kinase 1 (Homo sapiens) (UniProt P53355); assay: Inhibition of human DAPK1 assessed as residual activity at 1 uM relative to control
[23] = biological target: Casein kinase II subunit alpha' (Homo sapiens) (UniProt P19784); assay: Inhibition of human CK2a2 assessed as residual activity at 1 uM relative to control
[24] = biological target: T1, Serine/threonine-protein kinase Chk1 (Homo sapiens); assay: Inhibition of human CHK1 assessed as residual activity at 1 uM relative to control
[25] = biological target: Calcium/calmodulin-dependent protein kinase type IV (Homo sapiens) (UniProt Q16566); assay: Inhibition of human CaMK4 assessed as residual activity at 1 uM relative to control
[26] = biological target: Activated CDC42 kinase 1 (Homo sapiens) (UniProt Q07912); assay: Inhibition of human ACK1 assessed as residual activity at 1 uM relative to control
[27] = biological target: Proto-oncogene tyrosine-protein kinase Src (Homo sapiens) (UniProt P12931); assay: Inhibition of SRC (unknown origin) assessed as residual activity at 1 uM relative to control

Chain of Glycogen synthase kinase-3 beta (Homo sapiens) (P49841 whole entry, looked up): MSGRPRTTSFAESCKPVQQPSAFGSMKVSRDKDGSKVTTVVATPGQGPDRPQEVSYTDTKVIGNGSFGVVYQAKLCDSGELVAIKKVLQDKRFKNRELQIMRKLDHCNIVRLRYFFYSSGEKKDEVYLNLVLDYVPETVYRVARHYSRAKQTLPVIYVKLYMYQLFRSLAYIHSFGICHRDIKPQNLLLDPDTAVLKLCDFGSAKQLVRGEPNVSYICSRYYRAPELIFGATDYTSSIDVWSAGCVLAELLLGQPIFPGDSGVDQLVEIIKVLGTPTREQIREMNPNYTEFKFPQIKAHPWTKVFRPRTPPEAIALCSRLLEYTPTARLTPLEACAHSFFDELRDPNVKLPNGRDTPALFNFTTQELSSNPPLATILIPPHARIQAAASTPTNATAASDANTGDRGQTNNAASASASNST
Chain of G protein-coupled receptor kinase 5 (Homo sapiens) (P34947 whole entry, looked up): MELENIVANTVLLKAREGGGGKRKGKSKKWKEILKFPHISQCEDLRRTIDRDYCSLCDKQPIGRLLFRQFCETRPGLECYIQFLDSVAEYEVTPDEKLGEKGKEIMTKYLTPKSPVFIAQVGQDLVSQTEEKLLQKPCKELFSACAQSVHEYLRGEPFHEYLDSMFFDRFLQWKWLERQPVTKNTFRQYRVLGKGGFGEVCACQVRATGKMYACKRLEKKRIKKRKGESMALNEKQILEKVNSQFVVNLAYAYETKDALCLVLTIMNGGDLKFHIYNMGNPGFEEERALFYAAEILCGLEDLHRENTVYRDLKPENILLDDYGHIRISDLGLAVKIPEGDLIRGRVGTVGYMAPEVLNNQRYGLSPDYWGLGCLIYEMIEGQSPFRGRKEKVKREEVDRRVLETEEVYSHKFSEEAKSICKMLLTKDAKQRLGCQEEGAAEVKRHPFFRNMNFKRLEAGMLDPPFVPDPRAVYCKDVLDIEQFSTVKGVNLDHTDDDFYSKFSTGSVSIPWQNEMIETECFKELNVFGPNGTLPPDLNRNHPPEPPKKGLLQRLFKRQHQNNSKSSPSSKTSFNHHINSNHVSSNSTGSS
Chain of Serine/threonine-protein kinase 10 (Homo sapiens) (O94804 whole entry, looked up): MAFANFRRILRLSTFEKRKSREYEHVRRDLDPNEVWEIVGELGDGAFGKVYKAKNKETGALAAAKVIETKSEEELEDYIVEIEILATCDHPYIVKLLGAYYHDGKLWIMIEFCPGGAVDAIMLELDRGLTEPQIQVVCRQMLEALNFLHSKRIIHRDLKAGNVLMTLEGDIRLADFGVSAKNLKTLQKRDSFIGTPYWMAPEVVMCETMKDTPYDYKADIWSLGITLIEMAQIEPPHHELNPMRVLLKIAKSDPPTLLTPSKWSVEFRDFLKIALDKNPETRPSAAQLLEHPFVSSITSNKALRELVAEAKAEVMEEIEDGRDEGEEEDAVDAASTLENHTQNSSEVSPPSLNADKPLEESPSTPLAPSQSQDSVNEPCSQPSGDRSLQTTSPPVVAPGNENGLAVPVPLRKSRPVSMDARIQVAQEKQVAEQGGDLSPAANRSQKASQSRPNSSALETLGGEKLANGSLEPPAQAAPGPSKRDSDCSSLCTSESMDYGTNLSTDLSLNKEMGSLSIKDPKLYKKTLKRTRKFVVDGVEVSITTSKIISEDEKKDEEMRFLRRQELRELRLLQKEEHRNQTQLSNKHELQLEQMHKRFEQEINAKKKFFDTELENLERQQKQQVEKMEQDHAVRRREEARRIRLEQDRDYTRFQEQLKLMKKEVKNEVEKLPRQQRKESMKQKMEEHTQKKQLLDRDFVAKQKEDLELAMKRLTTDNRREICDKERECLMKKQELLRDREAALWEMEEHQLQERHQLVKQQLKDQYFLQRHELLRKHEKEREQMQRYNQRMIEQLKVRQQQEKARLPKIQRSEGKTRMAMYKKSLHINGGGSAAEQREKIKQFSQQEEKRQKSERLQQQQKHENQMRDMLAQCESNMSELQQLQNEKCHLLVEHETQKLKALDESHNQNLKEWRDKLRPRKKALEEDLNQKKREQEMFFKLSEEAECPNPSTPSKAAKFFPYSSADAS
Chain of Serine/threonine-protein kinase ULK3 (Homo sapiens) (Q6PHR2 whole entry): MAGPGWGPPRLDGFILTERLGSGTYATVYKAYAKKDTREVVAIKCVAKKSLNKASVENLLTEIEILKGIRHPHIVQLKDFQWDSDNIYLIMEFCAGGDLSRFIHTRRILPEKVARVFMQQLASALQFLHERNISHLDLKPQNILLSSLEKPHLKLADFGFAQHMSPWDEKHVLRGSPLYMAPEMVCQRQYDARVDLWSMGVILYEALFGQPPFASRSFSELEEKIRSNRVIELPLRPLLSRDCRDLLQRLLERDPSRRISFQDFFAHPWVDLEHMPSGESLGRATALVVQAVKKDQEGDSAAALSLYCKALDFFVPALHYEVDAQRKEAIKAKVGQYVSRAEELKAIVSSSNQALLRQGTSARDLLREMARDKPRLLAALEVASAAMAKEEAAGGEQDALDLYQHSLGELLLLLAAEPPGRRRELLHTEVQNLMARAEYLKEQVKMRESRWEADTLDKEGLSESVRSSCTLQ
Chain of Casein kinase II subunit alpha' (Homo sapiens) (P19784 whole entry, looked up): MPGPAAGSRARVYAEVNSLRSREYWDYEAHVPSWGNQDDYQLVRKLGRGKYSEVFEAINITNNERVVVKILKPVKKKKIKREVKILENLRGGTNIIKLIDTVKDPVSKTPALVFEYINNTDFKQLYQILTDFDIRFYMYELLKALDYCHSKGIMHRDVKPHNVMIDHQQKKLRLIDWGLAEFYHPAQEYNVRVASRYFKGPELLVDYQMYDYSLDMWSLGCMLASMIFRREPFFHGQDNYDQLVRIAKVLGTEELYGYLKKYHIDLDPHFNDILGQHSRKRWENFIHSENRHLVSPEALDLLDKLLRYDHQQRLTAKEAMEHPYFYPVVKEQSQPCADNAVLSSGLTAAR
Chain of Ribosomal protein S6 kinase alpha-2 (Homo sapiens) (Q15349 whole entry): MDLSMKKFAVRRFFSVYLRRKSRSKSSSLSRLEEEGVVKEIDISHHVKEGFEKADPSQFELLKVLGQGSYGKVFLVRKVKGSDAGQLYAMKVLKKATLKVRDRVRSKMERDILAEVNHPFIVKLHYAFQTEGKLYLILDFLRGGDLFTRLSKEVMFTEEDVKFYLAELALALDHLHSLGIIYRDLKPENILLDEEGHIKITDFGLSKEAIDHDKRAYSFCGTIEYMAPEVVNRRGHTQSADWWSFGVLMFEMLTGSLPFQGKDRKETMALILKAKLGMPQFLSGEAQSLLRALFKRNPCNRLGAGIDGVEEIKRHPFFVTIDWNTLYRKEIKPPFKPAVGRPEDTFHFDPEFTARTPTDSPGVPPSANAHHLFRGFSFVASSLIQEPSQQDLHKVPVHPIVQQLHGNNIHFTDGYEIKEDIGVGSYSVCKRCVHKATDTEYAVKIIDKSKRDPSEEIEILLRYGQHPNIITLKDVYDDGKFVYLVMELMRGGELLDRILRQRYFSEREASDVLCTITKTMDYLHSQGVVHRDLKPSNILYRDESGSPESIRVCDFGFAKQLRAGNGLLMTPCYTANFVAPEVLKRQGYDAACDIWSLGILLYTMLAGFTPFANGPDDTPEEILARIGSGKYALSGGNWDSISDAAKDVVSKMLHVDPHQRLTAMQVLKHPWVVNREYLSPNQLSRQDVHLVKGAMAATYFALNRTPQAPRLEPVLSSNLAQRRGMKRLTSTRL
Chain of Death-associated protein kinase 1 (Homo sapiens) (P53355 whole entry, looked up): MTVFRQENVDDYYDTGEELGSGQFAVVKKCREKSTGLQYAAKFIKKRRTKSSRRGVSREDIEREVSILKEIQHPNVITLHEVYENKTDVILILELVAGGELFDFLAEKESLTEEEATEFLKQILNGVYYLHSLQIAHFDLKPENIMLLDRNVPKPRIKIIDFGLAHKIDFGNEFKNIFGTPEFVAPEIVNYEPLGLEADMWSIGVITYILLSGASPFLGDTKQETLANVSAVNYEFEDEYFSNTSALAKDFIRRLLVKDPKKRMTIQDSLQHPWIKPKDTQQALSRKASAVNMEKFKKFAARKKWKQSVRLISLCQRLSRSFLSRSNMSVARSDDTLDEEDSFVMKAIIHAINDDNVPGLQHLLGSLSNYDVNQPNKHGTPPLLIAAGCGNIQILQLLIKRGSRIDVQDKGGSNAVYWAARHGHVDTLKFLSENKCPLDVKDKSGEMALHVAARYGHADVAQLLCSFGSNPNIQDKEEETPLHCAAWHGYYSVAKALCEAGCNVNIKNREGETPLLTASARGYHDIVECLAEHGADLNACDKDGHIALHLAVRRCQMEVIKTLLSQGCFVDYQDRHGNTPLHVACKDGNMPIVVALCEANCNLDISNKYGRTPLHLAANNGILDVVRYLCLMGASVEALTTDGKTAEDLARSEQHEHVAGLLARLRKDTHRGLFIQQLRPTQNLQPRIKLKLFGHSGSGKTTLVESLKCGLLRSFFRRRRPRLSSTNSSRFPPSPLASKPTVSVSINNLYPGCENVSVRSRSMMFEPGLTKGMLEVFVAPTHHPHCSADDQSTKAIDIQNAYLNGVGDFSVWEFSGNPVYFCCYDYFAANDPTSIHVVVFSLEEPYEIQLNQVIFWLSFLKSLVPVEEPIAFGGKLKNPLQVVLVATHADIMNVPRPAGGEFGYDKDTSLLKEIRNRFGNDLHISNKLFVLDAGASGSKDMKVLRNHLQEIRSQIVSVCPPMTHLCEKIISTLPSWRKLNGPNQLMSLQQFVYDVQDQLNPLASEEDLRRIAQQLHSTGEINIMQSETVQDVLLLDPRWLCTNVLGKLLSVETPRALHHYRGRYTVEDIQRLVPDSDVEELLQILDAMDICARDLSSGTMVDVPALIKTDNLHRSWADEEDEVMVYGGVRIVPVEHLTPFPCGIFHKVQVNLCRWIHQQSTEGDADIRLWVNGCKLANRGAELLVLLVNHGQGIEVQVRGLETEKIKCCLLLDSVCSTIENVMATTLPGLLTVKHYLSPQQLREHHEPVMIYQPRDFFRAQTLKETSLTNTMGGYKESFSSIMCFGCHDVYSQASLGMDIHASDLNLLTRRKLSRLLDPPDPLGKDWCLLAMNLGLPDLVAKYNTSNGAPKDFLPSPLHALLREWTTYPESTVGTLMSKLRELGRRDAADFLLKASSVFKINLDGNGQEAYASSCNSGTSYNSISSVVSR

O=C1Nc2ncccc2/C1=C1/Nc2ncccc2C1=O
Activity [1]: 92% | Activity [2]: 89% | Activity [3]: 99% | Activity [4]: 90% | GI50 (MDA-MB-468): 1140 nM | GI50 (T47D): 1770 nM | GI50 (MDA-MB-231): 1700 nM | GI50 (UACC-62): 432 nM | GI50 [5]: 214 nM | GI50 (SF-295): 257 nM | GI50 (NCI-H23): 376 nM | Activity [6]: 102% | Activity [7]: 100% | Activity [8]: 85% | Activity [9]: 72% | Activity [10]: 101% | GI50 (K562): 2260 nM | Activity [11]: 108% | Activity [12]: 123% | Activity [13]: 78% | Activity [14]: 104% | Activity [15]: 93% | Activity [16]: 80% | Activity [17]: 63% | Activity [18]: 68% | Activity [19]: 99% | Activity [20]: 114% | Activity [21]: 111% | Activity [22]: 94% | Activity [23]: 28% | Activity [24]: 107% | Activity [25]: 100% | Activity [26]: 97% | Activity [27]: 99%
